Results: ChEMBL document CHEMBL1250472, “"Clicked" bivalent ligands containing curcumin and cholesterol as multifunctional abeta oligomerization inhibitors: design, synthesis, and biological characterization” (J Med Chem, 2010)
One block for each molecule: values may come before it. Calls of active or inactive are those of the source. The rule behind the calls is not given here.

Tests used:
[1] = target: Amyloid-beta precursor protein (Homo sapiens) (UniProt P05067); assay: Inhibition of APP expressed in human MC65 cells assessed as inhibition of amyloid beta oligomer formation at 10 uM by Western blotting after removal of tetracycline
[2] = target: Amyloid-beta precursor protein (Homo sapiens) (UniProt P05067); assay: Inhibition of APP expressed in human MC65 cells assessed as inhibition of amyloid beta oligomer formation at 10 uM by Western blotting; type: cell-based
How it was run: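 MC65 cells, 1 × 10^6/well, exposed to compounds (10 μM) in Opti-MEM with or without TC for 24 h. Lysates (10 μg protein) run on 10-20% tris-tricine SDS-PAGE and blotted with 6E10 (1:2000), HRP secondary, chemiluminescence. Three independent experiments.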

[3] = target: Amyloid-beta precursor protein (Homo sapiens) (UniProt P05067); assay: Inhibition of APP expressed in human MC65 cells assessed as inhibition of amyloid beta 42 oligomerization by transmission electron microscopy; type: cell-based
MC65 [4] = assay: Binding affinity to amyloid beta expressed in human MC65 cells after 24 hrs by immunocytometry; type: cell-based
How it was run: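 MC65 cells, 1 × 10^4/well, given compounds (10 μM) right after TC removal, 24 h. Surface stained with Alexa 488-CTX-B on ice, then fixed in 4% paraformaldehyde and permeabilized with Triton X-100. Stained with A11 oligomer antibody plus Alexa 568 secondary, DAPI counterstain. Confocal imaging; red puncta per cell averaged over five areas.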

MC65 [5] = assay: Binding affinity to cell membrane/lipid raft of human MC65 cells after 24 hrs by immunocytometry; type: cell-based
How it was run: (§1)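 MC65 cells exposed to compound (10 μM) for 24 h, fixed in 4% paraformaldehyde, permeabilized with 0.1% Triton X-100, DAPI-stained. Compound's own fluorescence located by confocal microscopy (excitation 355 and 494 nm). 1.0 μm optical sections through the cell depth, projected into a composite image.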

Spleen = assay: Toxicity against mouse spleen after 24 hrs; type: tissue-based; settings: in vitro
MC65 [6] = assay: Antioxidant activity in human MC65 cells assessed as decrease in oxidative stress by DCFH-DA assay; type: functional, cell-based
How it was run: (§2)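 MC65 cells, 4 × 10^4/well, grown 24 h, then exposed to compounds in Opti-MEM with or without TC for 24 h (blanks with compound only). DCFH-DA loaded at 25 μM final for 30 min at 37 °C, medium replaced, fluorescence read at 485/530 nm. Expressed as % of parallel -TC cultures, n = 5.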

[7] = Apparent permeability from apical to basolateral side of human Caco-2 cells; type: ADME, cell-based
How it was run: (§3)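 Caco-2 cells, passages 30-50, grown 21 days on transwell inserts to confluence; TEER >400 ohm·cm² and lucifer yellow permeability <1 × 10^-6 cm/s. Compound at 10 μM added apical or basolateral in HBSS, 37 °C with shaking. Sampling at 30, 60, 120 min, HPLC with fluorescence detection. Permeability calculated by Fick's law; efflux ratio is B-A/A-B.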

[8] = Apparent permeability from basolateral to apical side of human Caco-2 cells; type: ADME, cell-based
How it was run: as §3

[9] = Cytotoxicity against mouse NK cells after 24 hrs
MC65 [10] = assay: Cytoprotective activity against amyloid-beta oligomer-induced cytotoxicity in human MC65 cells after 72 hrs
SH-SY5Y [11] = assay: Cytoprotective activity against amyloid-beta oligomer-induced cytotoxicity in human SH-SY5Y cells after 48 hrs
[12] = Cellular uptake in human MC65 cells after 24 hrs by immunocytometry; type: ADME, cell-based; settings: mc65, 24 h
How it was run: as §1

MC65 [13] = assay: Antioxidant activity in human MC65 cells assessed as decrease in lipid peroxidation by DCFH-DA assay; type: functional, cell-based; settings: in the assay text read “intracellular oxidative stress” for “lipid peroxidation”
How it was run: as §2

SH-SY5Y [14] = assay: Cytotoxicity against human SH-SY5Y cells after 48 hrs
SH-SY5Y [15] = assay: Cytoprotective activity against amyloid-beta oligomer-induced cytotoxicity in human SH-SY5Y cells at 16 uM after 48 hrs
SH-SY5Y [16] = assay: Cytoprotective activity against amyloid-beta oligomer-induced cytotoxicity in human SH-SY5Y cells at 2 to 8 uM after 48 hrs
[17] = Cytotoxicity against human MC65 cells after 72 hrs; settings: mc65, 72 h

Amyloid-beta precursor protein (Homo sapiens), sequence (P05067 whole entry): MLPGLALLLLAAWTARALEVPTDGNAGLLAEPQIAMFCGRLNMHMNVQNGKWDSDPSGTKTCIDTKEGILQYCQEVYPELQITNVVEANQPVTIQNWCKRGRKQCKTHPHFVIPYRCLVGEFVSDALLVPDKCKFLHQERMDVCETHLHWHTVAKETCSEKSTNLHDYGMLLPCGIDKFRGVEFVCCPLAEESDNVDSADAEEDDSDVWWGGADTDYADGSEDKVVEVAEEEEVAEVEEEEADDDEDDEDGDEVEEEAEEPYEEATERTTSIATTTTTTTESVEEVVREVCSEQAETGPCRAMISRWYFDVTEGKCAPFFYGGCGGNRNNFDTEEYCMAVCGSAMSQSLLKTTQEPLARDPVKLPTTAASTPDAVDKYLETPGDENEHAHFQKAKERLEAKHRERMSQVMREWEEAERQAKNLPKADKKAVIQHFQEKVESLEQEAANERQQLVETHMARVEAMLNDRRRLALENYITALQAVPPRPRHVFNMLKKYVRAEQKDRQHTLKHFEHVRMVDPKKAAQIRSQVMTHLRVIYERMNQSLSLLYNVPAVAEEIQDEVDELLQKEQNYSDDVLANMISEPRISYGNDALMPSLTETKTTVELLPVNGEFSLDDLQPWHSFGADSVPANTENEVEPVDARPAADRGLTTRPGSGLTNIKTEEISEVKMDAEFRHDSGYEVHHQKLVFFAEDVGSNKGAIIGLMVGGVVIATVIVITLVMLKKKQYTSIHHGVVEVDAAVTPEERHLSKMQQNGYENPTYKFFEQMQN

SMILES: COc1cc(/C=C/C(=O)/C(Cc2cn(CCCCCCNC(=O)CO[C@H]3CC[C@@]4(C)C(=CC[C@H]5[C@@H]6CC[C@H]([C@H](C)CCCC(C)C)[C@@]6(C)CC[C@@H]54)C3)nn2)=C(O)/C=C/c2ccc(O)c(OC)c2)ccc1O
inhibition [1]: inactive

SMILES: COc1cc(/C=C/C(=O)/C=C(O)/C=C/c2ccc(OCc3cn(CCCCCCNC(=O)CO[C@H]4CC[C@@]5(C)C(=CC[C@H]6[C@@H]7CC[C@H]([C@H](C)CCCC(C)C)[C@@]7(C)CC[C@@H]65)C4)nn3)c(OC)c2)ccc1O
inhibition [1]: inactive

SMILES: COc1cc(/C=C/C(=O)/C(Cc2cn(CCCCNC(=O)CCNC(=O)CCNC(=O)CO[C@H]3CC[C@@]4(C)C(=CC[C@H]5[C@@H]6CC[C@H]([C@H](C)CCCC(C)C)[C@@]6(C)CC[C@@H]54)C3)nn2)=C(O)/C=C/c2ccc(O)c(OC)c2)ccc1O
inhibition [1]: Active

SMILES: COc1cc(/C=C/C(=O)/C=C(O)/C=C/c2ccc(OCc3cn(CCCCNC(=O)CO[C@H]4CC[C@@]5(C)C(=CC[C@H]6[C@@H]7CC[C@H]([C@H](C)CCCC(C)C)[C@@]7(C)CC[C@@H]65)C4)nn3)c(OC)c2)ccc1O
inhibition [1]: inactive

SMILES: COc1cc(/C=C/C(=O)CC(=O)/C=C/c2ccc(O)c(OC)c2)ccc1O [CURCUMIN]
inhibition [3]: Active | Drug uptake [12]: Active | Activity (MC65 [6]): Active | Activity (MC65 [13]): Active | Activity (SH-SY5Y [14]): Toxic | Activity (MC65 [10]): Active | Activity (SH-SY5Y [15]): inactive | Activity (SH-SY5Y [16]): Active | inhibition [1]: inactive

SMILES: COc1cc(/C=C/C(=O)/C=C(O)/C=C/c2ccc(OCc3cn(CCCCNC(=O)CCNC(=O)CO[C@H]4CC[C@@]5(C)C(=CC[C@H]6[C@@H]7CC[C@H]([C@H](C)CCCC(C)C)[C@@]7(C)CC[C@@H]65)C4)nn3)c(OC)c2)ccc1O
inhibition [1]: Active

SMILES: CCCCNC(=O)CCC(=O)NCCCCCCn1cc(C/C(C(=O)/C=C/c2ccc(O)c(OC)c2)=C(O)\C=C\c2ccc(O)c(OC)c2)nn1
inhibition [1]: inactive

SMILES: COc1cc(/C=C/C(=O)/C=C(O)/C=C/c2ccc(OCc3cn(CCCCNC(=O)CCNC(=O)CCNC(=O)CO[C@H]4CC[C@@]5(C)C(=CC[C@H]6[C@@H]7CC[C@H]([C@H](C)CCCC(C)C)[C@@]7(C)CC[C@@H]65)C4)nn3)c(OC)c2)ccc1O
inhibition [1]: Active

SMILES: COc1cc(/C=C/C(=O)/C=C(O)/C=C/c2ccc(OCc3cn(CCCCCCNC(=O)CCNC(=O)CCNC(=O)CO[C@H]4CC[C@@]5(C)C(=CC[C@H]6[C@@H]7CC[C@H]([C@H](C)CCCC(C)C)[C@@]7(C)CC[C@@H]65)C4)nn3)c(OC)c2)ccc1O
Activity [17]: Non-toxic

SMILES: COc1cc(/C=C/C(=O)/C(Cc2cn(CCCCCCNC(=O)CCNC(=O)CO[C@H]3CC[C@@]4(C)C(=CC[C@H]5[C@@H]6CC[C@H]([C@H](C)CCCC(C)C)[C@@]6(C)CC[C@@H]54)C3)nn2)=C(O)/C=C/c2ccc(O)c(OC)c2)ccc1O
Activity [17]: Non-toxic | inhibition [1]: Active

Further lines, with some results ahead:

inhibition [2]: Active | inhibition [3]: Active | Papp A→B [7]: 7.1 ×10⁻⁶ cm/s | Papp B→A [8]: 4.7 ×10⁻⁶ cm/s | inhibition [1]: Active
SMILES: COc1cc(/C=C/C(=O)/C(Cc2cn(CCCCCCNC(=O)CCNC(=O)CCNC(=O)CO[C@H]3CC[C@@]4(C)C(=CC[C@H]5[C@@H]6CC[C@H]([C@H](C)CCCC(C)C)[C@@]6(C)CC[C@@H]54)C3)nn2)=C(O)/C=C/c2ccc(O)c(OC)c2)ccc1O
Activity (MC65 [4]): inactive | Activity (MC65 [5]): Active | Activity (Spleen): Toxic | Activity (MC65 [6]): Active | Activity [9]: Non-toxic | Activity (MC65 [10]): Dose-dependent effect | Activity (SH-SY5Y [11]): Active

inhibition [1]: inactive
SMILES: CCCCNC(=O)CCC(=O)NCCCCCCn1cc(COc2ccc(/C=C/C(O)=C/C(=O)/C=C/c3ccc(O)c(OC)c3)cc2OC)nn1

inhibition [1]: Active
SMILES: COc1cc(/C=C/C(=O)/C=C(O)/C=C/c2ccc(OCc3cn(CCCCCCNC(=O)CCNC(=O)CO[C@H]4CC[C@@]5(C)C(=CC[C@H]6[C@@H]7CC[C@H]([C@H](C)CCCC(C)C)[C@@]7(C)CC[C@@H]65)C4)nn3)c(OC)c2)ccc1O

inhibition [1]: Active
SMILES: COc1cc(/C=C/C(=O)/C(Cc2cn(CCCCNC(=O)CCNC(=O)CO[C@H]3CC[C@@]4(C)C(=CC[C@H]5[C@@H]6CC[C@H]([C@H](C)CCCC(C)C)[C@@]6(C)CC[C@@H]54)C3)nn2)=C(O)/C=C/c2ccc(O)c(OC)c2)ccc1O

inhibition [1]: inactive
SMILES: COc1cc(/C=C/C(=O)/C(Cc2cn(CCCCNC(=O)CO[C@H]3CC[C@@]4(C)C(=CC[C@H]5[C@@H]6CC[C@H]([C@H](C)CCCC(C)C)[C@@]6(C)CC[C@@H]54)C3)nn2)=C(O)/C=C/c2ccc(O)c(OC)c2)ccc1O
